Laboratory results reported in ChEMBL document CHEMBL1806372, “Cytotoxic ring A-modified steroid analogues derived from Grundmann's ketone” (Eur J Med Chem, 2011).

Columns and labels:
[1] = Antibacterial activity against Pseudomonas antimicrobica assessed as zone of inhibition at 5 uL and 32 degC after 36 hrs by disk diffusion method; format: functional, Burkholderia gladioli
Outline: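 Disc diffusion on AC agar, each strain spread evenly over the medium; test compounds given as 1% (w/v) DMSO solutions. Plates covered and incubated 36 h at 32 °C, then the diameter of the zone of inhibited growth measured in mm. Tetracycline served as antibacterial reference.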

[2] = tested on: SN12C; experiment: Cytotoxicity against human SN12C cells after 48 hrs by sulforhodamine B assay; format: functional; conditions: read-out: LC50 (the source's name)
Outline: (§1)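 NCI 60 human tumour cell line panel run to the NCI protocol. GI50, TGI and LC50 come from log concentration vs % growth inhibition curves for each cell line. Lines insensitive at the top concentration are reported with ">".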

[3] = tested on: NCI-H322M; experiment: Cytotoxicity against human NCI-H322M cells after 48 hrs by sulforhodamine B assay; format: functional; conditions: read-out: LC50 (the source's name); outline: as §1
[4] = tested on: TK-10; experiment: Cytotoxicity against human TK10 cells after 48 hrs by sulforhodamine B assay; format: functional; conditions: TK-10, 48 h, read-out: LC50 (the source's name)
[5] = tested on: M14; experiment: Cytotoxicity against human M14 cells after 48 hrs by sulforhodamine B assay; format: functional; conditions: M14, 48 h, read-out: LC50 (the source's name); outline: as §1
[6] = tested on: A498; experiment: Growth inhibition of human A498 cells after 48 hrs by sulforhodamine B assay; format: functional; conditions: A498, 48 h
Outline: (§2)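 From log concentration versus % growth curves, GI50 (50% decrease in net growth), TGI (total growth inhibition) and LC50 (net 50% loss of initial cells) are derived for each line.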

[7] = tested on: MOLT-4; experiment: Growth inhibition of human MOLT4 cells after 48 hrs by sulforhodamine B assay; format: functional; conditions: MOLT-4, 48 h
Outline: (§3)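 GI50, TGI and LC50 were derived from log concentration versus % growth inhibition curves for each cell line. GI50 is the concentration giving a 50% decrease in net cell growth. Insensitive lines are reported as greater than the highest concentration.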

[8] = tested on: 786-0; experiment: Growth inhibition of human 786-0 cells after 48 hrs by sulforhodamine B assay; format: functional; conditions: 786-0, 48 h; outline: as §2
[9] = tested on: HL-60(TB); experiment: Growth inhibition of human HL-60(TB) cells after 48 hrs by sulforhodamine B assay; format: functional; conditions: HL-60, 48 h
[10] = tested on: SNB-19; experiment: Cytotoxicity against human SNB19 cells after 48 hrs by sulforhodamine B assay; format: functional; conditions: SNB-19, 48 h, read-out: LC50 (the source's name); outline: as §1
[11] = tested on: HOP-62; experiment: Cytotoxicity against human HOP62 cells after 48 hrs by sulforhodamine B assay; format: functional; conditions: HOP-62, 48 h, read-out: LC50 (the source's name); outline: as §1
[12] = tested on: NCI-H460; experiment: Cytotoxicity against human NCI-H460 cells after 48 hrs by sulforhodamine B assay; format: functional; conditions: NCI-H460, 48 h, read-out: LC50 (the source's name); outline: as §1
[13] = tested on: CAKI-1; experiment: Growth inhibition of human Caki1 cells after 48 hrs by sulforhodamine B assay; format: functional; conditions: CAKI-1, 48 h; outline: as §2
[14] = tested on: M14; experiment: Growth inhibition of human M14 cells after 48 hrs by sulforhodamine B assay; format: functional; conditions: M14, 48 h; outline: as §2
[15] = tested on: SN12C; experiment: Growth inhibition of human SN12C cells after 48 hrs by sulforhodamine B assay; format: functional
Outline: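 NCI 60-cell panel five-dose assay. GI50, TGI and LC50 are derived from log concentration versus % growth inhibition curves. Cell lines insensitive at the top concentration are given a ">" prefix.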

[16] = tested on: NCI-H322M; experiment: Growth inhibition of human NCI-H322M cells after 48 hrs by sulforhodamine B assay; format: functional; outline: as §3
[17] = tested on: KM12; experiment: Growth inhibition of human KM12 cells after 48 hrs by sulforhodamine B assay; format: functional; conditions: KM12, 48 h; outline: as §2
[18] = tested on: DU-145; experiment: Cytotoxicity against human DU145 cells after 48 hrs by sulforhodamine B assay; format: functional; conditions: DU-145, 48 h, read-out: LC50 (the source's name); outline: as §1
[19] = tested on: NCI-H226; experiment: Cytotoxicity against human NCI-H226 cells after 48 hrs by sulforhodamine B assay; format: functional; conditions: NCI-H226, 48 h, read-out: LC50 (the source's name); outline: as §1
[20] = tested on: SK-MEL-28; experiment: Growth inhibition of human SK-MEL-28 cells after 48 hrs by sulforhodamine B assay; format: functional; conditions: SK-MEL-28, 48 h; outline: as §3
[21] = tested on: SF-268; experiment: Growth inhibition of human SF268 cells after 48 hrs by sulforhodamine B assay; format: functional; conditions: SF-268, 48 h; outline: as §3
[22] = tested on: OVCAR-5; experiment: Growth inhibition of human OVCAR5 cells after 48 hrs by sulforhodamine B assay; format: functional; conditions: OVCAR-5, 48 h; outline: as §3
[23] = tested on: HOP-92; experiment: Growth inhibition of human HOP92 cells after 48 hrs by sulforhodamine B assay; format: functional; conditions: HOP-92, 48 h; outline: as §2
[24] = tested on: OVCAR-8; experiment: Growth inhibition of human OVCAR8 cells after 48 hrs by sulforhodamine B assay; format: functional; conditions: OVCAR-8, 48 h; outline: as §3
[25] = tested on: NCI-H23; experiment: Cytotoxicity against human NCI-H23 cells after 48 hrs by sulforhodamine B assay; format: functional; conditions: NCI-H23, 48 h, read-out: LC50 (the source's name); outline: as §1
[26] = tested on: SF-268; experiment: Cytotoxicity against human SF268 cells after 48 hrs by sulforhodamine B assay; format: functional; conditions: SF-268, 48 h, read-out: LC50 (the source's name); outline: as §1
[27] = tested on: NCI/ADR-RES; experiment: Cytotoxicity against human NCI/ADR-RES cells after 48 hrs by sulforhodamine B assay; format: functional; conditions: read-out: LC50 (the source's name); outline: as §1
[28] = tested on: NCI-H460; experiment: Growth inhibition of human NCI-H460 cells after 48 hrs by sulforhodamine B assay; format: functional; conditions: NCI-H460, 48 h; outline: as §3
[29] = tested on: CCRF-CEM; experiment: Cytotoxicity against human CCRF-CEM cells after 48 hrs by sulforhodamine B assay; format: functional; conditions: read-out: LC50 (the source's name); outline: as §1
[30] = tested on: PC-3; experiment: Growth inhibition of human PC3 cells after 48 hrs by sulforhodamine B assay; format: functional; conditions: PC-3, 48 h; outline: as §3
[31] = tested on: A549; experiment: Cytotoxicity against human A549 cells after 48 hrs by sulforhodamine B assay; format: functional; conditions: A549, 48 h, read-out: LC50 (the source's name); outline: as §1
[32] = tested on: HCT-15; experiment: Cytotoxicity against human HCT15 cells after 48 hrs by sulforhodamine B assay; format: functional; conditions: HCT-15, 48 h, read-out: LC50 (the source's name); outline: as §1
[33] = tested on: SF-539; experiment: Cytotoxicity against human SF539 cells after 48 hrs by sulforhodamine B assay; format: functional; conditions: SF-539, 48 h, read-out: LC50 (the source's name); outline: as §1
[34] = tested on: EKVX; experiment: Cytotoxicity against human EKVX cells after 48 hrs by sulforhodamine B assay; format: functional; conditions: read-out: LC50 (the source's name); outline: as §1
[35] = tested on: DU-145; experiment: Growth inhibition of human DU145 cells after 48 hrs by sulforhodamine B assay; format: functional; conditions: DU-145, 48 h; outline: as §2
[36] = tested on: COLO 205; experiment: Growth inhibition of human COLO205 cells after 48 hrs by sulforhodamine B assay; format: functional; conditions: COLO 205, 48 h; outline: as §2

## CC(C)CCC[C@@H](C)[C@H]1CC[C@H]2[C@@H]3CCN4C(=O)CCC(=O)N4[C@@H]3CC[C@]12C
[1]
  diameter of the inhibition zone (DIZ): 12 mm

## CC(C)CCC[C@@H](C)[C@H]1CC[C@H]2C3=CC[C@@H]4C(=O)C=CC(=O)[C@@H]4[C@@H]3CC[C@]12C
[2]
  CC50: > 100 µM
[3]
  CC50: > 100 µM
[4]
  CC50: > 100 µM
[5]
  CC50: > 100 µM
[6]
  GI50: 384 nM
  TGI: 1120 nM
[7]
  GI50: 312 nM
  TGI: > 100 µM
[8]
  GI50: 311 nM
  TGI: 1500 nM
[9]
  GI50: 153 nM
[10]
  CC50: > 100 µM
[11]
  CC50: > 100 µM
[12]
  CC50: > 100 µM
[13]
  GI50: 279 nM
  TGI: 633 nM
[14]
  GI50: 299 nM
[15]
  GI50: 269 nM
  TGI: > 100000 nM
[16]
  GI50: 305 nM
  TGI: 849 nM
[17]
  GI50: 338 nM
  TGI: > 100000 nM
[18]
  CC50: > 100 µM
[19]
  CC50: > 100 µM
[20]
  GI50: 302 nM
[21]
  GI50: 566 nM
  TGI: > 100000 nM
[22]
  GI50: 212 nM
  TGI: > 100000 nM
[23]
  GI50: 28 nM
  TGI: 86 nM
[24]
  GI50: 58 nM
  TGI: 1180 nM
[25]
  CC50: > 100 µM
[26]
  CC50: > 100 µM
[27]
  CC50: > 100000 nM
[28]
  GI50: 333 nM
  TGI: 5.59 µM
[29]
  CC50: > 100 µM
[30]
  GI50: 59 nM
  TGI: 1570 nM
[31]
  CC50: > 100 µM
[32]
  CC50: > 100 µM
[33]
  CC50: > 100 µM
[34]
  CC50: > 100 µM
[35]
  GI50: 632 nM
  TGI: > 100000 nM
[36]
  GI50: 80 nM
  TGI: 220 nM

## CC(C)CCC[C@@H](C)[C@H]1CC[C@H]2C3=CCn4c(=O)ccc(=O)n4[C@@H]3CC[C@]12C
[2]
  CC50: 5.28 µM
[3]
  CC50: 5.84 µM
[4]
  CC50: 3.6 µM
[5]
  CC50: 3.32 µM
[6]
  GI50: 1060 nM
  TGI: 2270 nM
[7]
  GI50: 545 nM
  TGI: 4.13 µM
[8]
  GI50: 713 nM
  TGI: 1950 nM
[9]
  GI50: 113 nM
  TGI: 490 nM
[10]
  CC50: 6.01 µM
[11]
  CC50: 5.33 µM
[12]
  CC50: 5.73 µM
[13]
  GI50: 179 nM
  TGI: 577 nM
[14]
  GI50: 285 nM
  TGI: 1010 nM
[15]
  GI50: 388 nM
  TGI: 1690 nM
[16]
  GI50: 1450 nM
  TGI: 2910 nM
[17]
  GI50: 443 nM
  TGI: 1510 nM
[1]
  diameter of the inhibition zone (DIZ): 8 mm
[18]
  CC50: 4.89 µM
[19]
  CC50: 8.33 µM
[20]
  GI50: 512 nM
  TGI: 1650 nM
[21]
  GI50: 1460 nM
  TGI: 2880 nM
[22]
  GI50: 1050 nM
  TGI: 2870 nM
[23]
  GI50: 175 nM
  TGI: 1030 nM
[24]
  GI50: 317 nM
  TGI: 1580 nM
[25]
  CC50: 9 µM
[26]
  CC50: 5.7 µM
[27]
  CC50: 2280 nM
[28]
  GI50: 739 nM
  TGI: 2.25 µM
[29]
  CC50: > 100 µM
[30]
  GI50: 243 nM
  TGI: 1110 nM
[31]
  CC50: 4.04 µM
[32]
  CC50: > 100 µM
[33]
  CC50: 5.64 µM
[34]
  CC50: 7.33 µM
[35]
  GI50: 1040 nM
  TGI: 2260 nM
[36]
  GI50: 255 nM
  TGI: 623 nM
